In brackets after ≈: the same amount, converted by molar mass. Activity calls are given as the source filed them. No cut-off for these calls is given here.
Tests used:
[1] = Metabolic stability in rat liver microsomes assessed as compound remaining at 1 uM measured after 30 mins; format: ADME, microsome; conditions: read-out: Stability
[2] = system: Mycobacterium tuberculosis; assay: Antitubercular activity against Mycobacterium tuberculosis H37Ra infected in THP-1 macrophages measured after 5 days post infection by luciferase reporter gene assay; format: functional; conditions: THP-1, 120 h
In short: (§1)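 Firefly luciferase reporter Mtb infected THP-1 cells. Bacterial growth was read by luminescence five days post-infection, and the value was reported as the 50% inhibitory concentration. The assay medium used glucose and glycerol as the carbon source.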

Mus musculus = assay: Dose normalized AUC in mouse at 3 mg/kg, po or 1 mg/kg, iv; format: ADME, organism-based; conditions: in vivo
In short: (§2)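 Mouse pharmacokinetics after 3 mg/kg oral or 1 mg/kg intravenous dosing. Clearance is in mL/min/kg. AUC is in μg*h/mL, with oral exposure normalised to the actual dose.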

[3] = system: Mycobacterium tuberculosis; assay: Antitubercular activity against Mycobacterium tuberculosis H37Ra BSL2 cultured in broth; format: functional
In short: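 BSL2 H37Ra broth assay. MIC was taken as the concentration (μM) giving 70% growth inhibition versus control wells.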

[4] = system: Mycobacterium tuberculosis; assay: Antitubercular activity against Mycobacterium tuberculosis Erdman BSL3 infected in THP-1 macrophages using middlebrook 7H12 broth media after 5 days post infection by luciferase reporter gene assay; format: functional, Mycobacterium tuberculosis str. Erdman = ATCC 35801; conditions: BSL3, THP-1, 120 h
[5] = Clearance in mouse at 1 mg/kg, iv; format: ADME, organism-based; conditions: in vivo; in short: as §2
[6] = Half life in mouse at 3 mg/kg, po or 1 mg/kg, iv; format: ADME, organism-based; conditions: in vivo; in short: as §2
[7] = system: Mycobacterium tuberculosis; assay: Antitubercular activity against Mycobacterium tuberculosis H37Rv BSL3 infected in THP-1 macrophages under anaerobic condition after 5 days post infection by luciferase reporter gene assay; format: functional; conditions: H37Rv BSL3, THP-1, 120 h
[8] = system: Mycobacterium tuberculosis; assay: Antitubercular activity against Mycobacterium tuberculosis Erdman BSL3 infected in THP-1 macrophages using middlebrook 7H9 broth media after 5 days post infection by luciferase reporter gene assay; format: functional, Mycobacterium tuberculosis str. Erdman = ATCC 35801; conditions: BSL3, 120 h
[9] = system: Mycobacterium tuberculosis; assay: Antitubercular activity against Mycobacterium tuberculosis Erdman BSL3 infected in BALB/c mouse assessed as reduction in colony forming units in lung homogenates at 100 mg/kg administered daily via oral gavage for 5 days per week for 4 weeks; format: functional, organism-based; conditions: Mycobacterium tuberculosis str. Erdman = ATCC 35801
In short: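 BALB/c mice were infected intranasally with 10^6 cfu of the Erdman isolate, six mice per group. Dosing was 100 mg/kg daily, 5 days/week, for four weeks. Lung homogenates were plated for cfu. An early-control group was killed at the start of therapy to set the infection load, and a late-control group marked the endpoint and confirmed virulence. Rifampin at 10 mg/kg was the positive control.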

[10] = system: Mycobacterium tuberculosis; assay: Antitubercular activity against Mycobacterium tuberculosis H37Ra BSL2 infected in THP-1 macrophages after 5 days post infection by luciferase reporter gene assay; format: functional; conditions: H37Ra BSL2, THP-1, 120 h; in short: as §1
[11] = system: Mycobacterium tuberculosis; assay: Antitubercular activity against Mycobacterium tuberculosis H37Rv BSL3 infected in THP-1 macrophages using middlebrook 7H12 broth media after 5 days post infection by luciferase reporter gene assay; format: functional; conditions: H37Rv BSL3, THP-1, 120 h
[12] = system: Mycobacterium tuberculosis; assay: Antitubercular activity against Mycobacterium tuberculosis H37Rv BSL3 infected in THP-1 macrophages using middlebrook 7H9 broth media after 5 days post infection by luciferase reporter gene assay; format: functional; conditions: H37Rv BSL3, THP-1, 120 h

Q: With `Cc1csc(Nc2ccc(C(C)(C)O)cc2)n1` as the molecule, how does the remaining at 0.5 h, 1 µM [1] read?
A: Its remaining at 0.5 h, 1 µM is 12%.

Q: And the IC50 [2]?
A: Its IC50 is 60 nM.

Q: With `CCC(O)Cc1ccc(Nc2nc(C)cs2)cc1` (stereo not drawn) as the molecule, how does the remaining at 0.5 h, 1 µM [1] read?
A: Its remaining at 0.5 h, 1 µM is 1%.

Q: And the IC50 [2]?
A: The IC50 was 400 nM.

Q: For `CCCCc1ccc(Nc2nc(CC(=O)O)cs2)cc1`, which AUC/dose (Mus musculus) is on record?
A: Its AUC/dose is 4.9 µg·h/mL.

Q: What about the MIC70 [3] of the same molecule?
A: The MIC70 was 0.16 µM (≈ 0.0465 µg/mL).

Q: What about the IC50 [4] of the same molecule?
A: The IC50 was 56000 nM.

Q: And the clearance [5]?
A: The clearance was 5 mL/min/kg.

Q: And the half-life [6]?
A: Its half-life is 3.1 h.

Q: And the IC50 [7]?
A: The IC50 was 17800 nM.

Q: And the MIC90 [8]?
A: The MIC90 was 7.8 µM (≈ 2.27 µg/mL).

Q: What about the IC50 [2] of the same molecule?
A: Its IC50 is 150 nM.

Q: And the Activity [9]?
A: Its Activity is “inactive”.

Q: And the IC50 [10]?
A: The IC50 was 150 nM.

Q: What about the IC50 [11] of the same molecule?
A: Its IC50 is 91000 nM.

Q: What does the source list for `CCc1ccc(Nc2nc(C)cs2)cc1`?
A: remaining at 0.5 h, 1 µM [1]: 0%; IC50 [2]: 120 nM

Q: With `Cc1csc(Nc2ccc(COCC(F)(F)F)cc2)n1` as the molecule, how does the remaining at 0.5 h, 1 µM [1] read?
A: The remaining at 0.5 h, 1 µM was 1%.

Q: And the IC50 [2]?
A: Its IC50 is less than 40 nM.

Q: What does the source list for `CCCOc1ccc(Nc2nc(C)cs2)cc1`?
A: remaining at 0.5 h, 1 µM [1]: 4%; IC50 [2]: 150 nM

Q: What does the source list for `Cc1csc(Nc2ccc(OC3CCCC3)cc2)n1`?
A: remaining at 0.5 h, 1 µM [1]: 10%; IC50 [2]: 70 nM

Q: With `CCCCc1ccc(Nc2nc(C(=O)O)cs2)cc1` as the molecule, how does the IC50 [2] read?
A: The IC50 was greater than 20000 nM.

Q: With `CCCCc1ccc(Nc2nc(CC(N)=O)cs2)cc1` as the molecule, how does the IC50 [2] read?
A: The IC50 was 860 nM.

Q: With `Cc1csc(Nc2ccc(OCCO)cc2)n1` as the molecule, how does the remaining at 0.5 h, 1 µM [1] read?
A: Its remaining at 0.5 h, 1 µM is 73%.

Q: What about the IC50 [2] of the same molecule?
A: The IC50 was 3190 nM.

Q: With `CCCCCc1ccc(Nc2nc(C)cs2)cc1` as the molecule, how does the remaining at 0.5 h, 1 µM [1] read?
A: The remaining at 0.5 h, 1 µM was 3%.

Q: What about the IC50 [2] of the same molecule?
A: Its IC50 is 40 nM.

Q: Which AUC/dose (Mus musculus) does the source give for `CC(C)(C)c1ccc(Nc2nc(CC(=O)O)cs2)cc1` here?
A: The AUC/dose was 24.1 µg·h/mL.

Q: And the MIC70 [3]?
A: Its MIC70 is 0.16 µM (≈ 0.0465 µg/mL).

Q: And the IC50 [4]?
A: The IC50 was 63000 nM.

Q: What about the clearance [5] of the same molecule?
A: The clearance was 4 mL/min/kg.

Q: And the half-life [6]?
A: Its half-life is 1.1 h.

Q: What about the IC50 [7] of the same molecule?
A: The IC50 was greater than 100000 nM.

Q: What about the MIC90 [8] of the same molecule?
A: Its MIC90 is 6.3 µM (≈ 1.83 µg/mL).

Q: And the IC50 [12]?
A: Its IC50 is 9400 nM.

Q: And the IC50 [2]?
A: The IC50 was 70 nM.

Q: And the Activity [9]?
A: The Activity was “inactive”.

Q: And the IC50 [10]?
A: The IC50 was 70 nM.

Q: And the IC50 [11]?
A: Its IC50 is greater than 100000 nM.

Q: For `CCCCc1ccc(Nc2nc(C(C)C(=O)O)cs2)cc1` (stereo not drawn), which AUC/dose (Mus musculus) is on record?
A: The AUC/dose was 4.8 µg·h/mL.

Q: What about the clearance [5] of the same molecule?
A: The clearance was 4 mL/min/kg.

Q: What about the half-life [6] of the same molecule?
A: Its half-life is 0.9 h.

Q: And the IC50 [2]?
A: The IC50 was 140 nM.

Q: With `CCCCc1ccc(Nc2nc(CC(=O)O)c(C)s2)cc1` as the molecule, how does the AUC/dose (Mus musculus) read?
A: Its AUC/dose is 4.8 µg·h/mL.

Q: And the clearance [5]?
A: Its clearance is 7 mL/min/kg.

Q: What about the half-life [6] of the same molecule?
A: The half-life was 1.1 h.

Q: What about the IC50 [2] of the same molecule?
A: Its IC50 is 100 nM.

Q: What does the source list for `CCC(C)c1ccc(Nc2nc(CC(=O)O)cs2)cc1` (racemic)?
A: AUC/dose (Mus musculus): 14.4 µg·h/mL; MIC70 [3]: 0.16 µM (≈ 0.0465 µg/mL); IC50 [4]: > 100000 nM; clearance [5]: 3 mL/min/kg; half-life [6]: 2.8 h; IC50 [7]: 96000 nM; MIC90 [8]: 6.3 µM (≈ 1.83 µg/mL); IC50 [12]: 9400 nM; IC50 [2]: 70 nM; Activity [9]: inactive; IC50 [10]: 70 nM; IC50 [11]: > 100000 nM

Q: Which IC50 [2] does the source give for `Cc1ccc(Nc2nc(C)cs2)cc1` here?
A: Its IC50 is greater than 20000 nM.

Q: Which IC50 [2] does the source give for `Cc1csc(Nc2ccc(CCN(C)C)cc2)n1` here?
A: The IC50 was greater than 20000 nM.

Q: Which results are given for `Cc1csc(Nc2ccc(C(C)C)cc2)n1`?
A: remaining at 0.5 h, 1 µM [1]: 0%; IC50 [2]: 10 nM

Q: Which IC50 [2] does the source give for `CCCCCCc1ccc(Nc2nc(C)cs2)cc1` here?
A: The IC50 was 50 nM.

Q: With `CCCCc1ccc(Nc2nc(C)cs2)cc1` as the molecule, how does the MIC70 [3] read?
A: The MIC70 was 0.04 µM (≈ 0.00986 µg/mL).

Q: What about the remaining at 0.5 h, 1 µM [1] of the same molecule?
A: The remaining at 0.5 h, 1 µM was 1%.

Q: And the IC50 [4]?
A: Its IC50 is greater than 100000 nM.

Q: What about the IC50 [7] of the same molecule?
A: The IC50 was 12000 nM.

Q: What about the MIC90 [8] of the same molecule?
A: Its MIC90 is 7 µM (≈ 1.72 µg/mL).

Q: And the IC50 [2]?
A: The IC50 was less than 5 nM.

Q: And the Activity [9]?
A: Its Activity is “inactive”.

Q: What about the IC50 [10] of the same molecule?
A: Its IC50 is 40 nM.

Q: What about the IC50 [11] of the same molecule?
A: Its IC50 is 47000 nM.

Q: Which results are given for `CO[C@H]1/C=C/O[C@@]2(C)Oc3c(C)c(O)c4c(O)c(c(/C=N/N5CCN(C)CC5)c(O)c4c3C2=O)NC(=O)/C(C)=C\C=C\[C@H](C)[C@H](O)[C@@H](C)[C@@H](O)[C@@H](C)[C@H](OC(C)=O)[C@@H]1C` [RIFAMPIN]?
A: MIC70 [3]: 0.08 µM (≈ 0.0658 µg/mL); IC50 [10]: 30 nM

Q: Which remaining at 0.5 h, 1 µM [1] does the source give for `Cc1csc(Nc2ccc(C(C)(C)C)cc2)n1` here?
A: The remaining at 0.5 h, 1 µM was 0%.

Q: And the IC50 [2]?
A: Its IC50 is less than 40 nM.

Q: For `O=C(O)Cc1csc(Nc2ccc(OCCC(F)(F)F)cc2)n1`, which AUC/dose (Mus musculus) is on record?
A: Its AUC/dose is 15 µg·h/mL.

Q: What about the clearance [5] of the same molecule?
A: Its clearance is 1.5 mL/min/kg.

Q: And the half-life [6]?
A: Its half-life is 1.6 h.

Q: And the IC50 [2]?
A: Its IC50 is 270 nM.

Q: Which results are given for `CCCCc1ccc(Nc2nc(C(C)(C)C(=O)O)cs2)cc1`?
A: AUC/dose (Mus musculus): 1.4 µg·h/mL; clearance [5]: 18 mL/min/kg; half-life [6]: 5 h; IC50 [2]: 140 nM

Q: What does the source list for `CCNCc1ccc(Nc2nc(C)cs2)cc1`?
A: remaining at 0.5 h, 1 µM [1]: 0%; IC50 [2]: > 20000 nM

Q: With `CCC(C)c1ccc(Nc2nc(C)cs2)cc1` (stereo not drawn) as the molecule, how does the remaining at 0.5 h, 1 µM [1] read?
A: The remaining at 0.5 h, 1 µM was 0%.

Q: What about the IC50 [2] of the same molecule?
A: The IC50 was less than 40 nM.

Q: Which results are given for `CCCCc1ccc(Nc2nc(CC(=O)O)c(Cl)s2)cc1`?
A: AUC/dose (Mus musculus): 6 µg·h/mL; MIC70 [3]: 0.39 µM (≈ 0.127 µg/mL); IC50 [4]: 54000 nM; clearance [5]: 5 mL/min/kg; half-life [6]: 1.1 h; IC50 [7]: 5600 nM; MIC90 [8]: 12.5 µM (≈ 4.06 µg/mL); IC50 [12]: 6300 nM; IC50 [2]: 70 nM; Activity [9]: inactive; IC50 [10]: 70 nM; IC50 [11]: > 100000 nM
